RGS4 inh: RGS4 inhibitors, primary screen, cell-based, HEK293 M3R inducible RGS4, calcium flux | Fluo-4 calcium flux; hits give high values; triggered by carbachol at its EC20 | B-score at 10 µM | 0.45% of 310,000 active | AID 463165, 2010;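 active = B-score, a plate-corrected calcium signal, over three deviations above library mean, with baseline fluorescence within five deviations of library mean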;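 also: RGS4 expression induced by doxycycline in cells with stable M3 receptor; B-score is computed from the integrated fluorescence ratio over baseline after carbachol; higher B-score means a larger calcium signal and so more RGS4 inhibition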
Target sequence (P49798 whole entry, looked up): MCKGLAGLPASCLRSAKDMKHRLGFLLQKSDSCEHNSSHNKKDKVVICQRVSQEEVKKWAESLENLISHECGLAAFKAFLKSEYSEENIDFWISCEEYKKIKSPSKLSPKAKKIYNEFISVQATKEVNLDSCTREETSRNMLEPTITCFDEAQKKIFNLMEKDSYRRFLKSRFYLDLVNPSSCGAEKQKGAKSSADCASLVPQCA
MrgX1 agonist: agonists of human MrgX1 receptor, primary screen, HEK293 cells, Fluo-4 calcium flux. Mas-related G-protein coupled receptor member X1 (Homo sapiens), Q96LB2. Fluo-4 calcium fluorescence, agonist mode; hits give high values. B-score at 10 µM. 0.44% of 310,000 active. AID 588627, 2011;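 active = calcium response B-score plate-corrected fluorescence ratio at least 3 library SD, with starting fluorescence B-score inside 5 SD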
Target sequence (Q96LB2 whole entry, looked up): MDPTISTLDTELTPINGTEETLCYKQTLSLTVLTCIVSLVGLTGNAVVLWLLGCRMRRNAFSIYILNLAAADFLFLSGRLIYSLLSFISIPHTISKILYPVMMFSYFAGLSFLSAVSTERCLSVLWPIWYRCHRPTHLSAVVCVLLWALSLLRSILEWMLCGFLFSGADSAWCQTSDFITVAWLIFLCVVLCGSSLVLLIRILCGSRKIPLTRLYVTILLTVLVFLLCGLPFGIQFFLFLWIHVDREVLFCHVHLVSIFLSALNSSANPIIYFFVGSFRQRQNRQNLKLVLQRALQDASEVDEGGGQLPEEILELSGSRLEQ
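Assay system: MrgX1-expressing HEK293 cells / Amount: fifteen thousand cells per well / Doses: test compound in the initial addition of three / Timing: cells plated overnight, dye loaded 0.5 h 37 °C, 0.5 h room temperature / Technique: kinetic calcium dye fluorescence, Fluo-4 NW / Control set: positive and negative controls per plate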
MrgX1 antag: antagonists of human MrgX1 receptor, primary screen, HEK293 cells, Fluo-4 calcium flux | B-score at 10 µM | BAM8-22 antagonism; hits give low values | 1.3% of 310,000 active;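 active = calcium-response B-score plate-corrected more than 3 library SD below zero, starting fluorescence within 5 deviations, no agonist response on first addition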;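 also: peak minus trough fluorescence over baseline after final BAM8-22 challenge near maximal dose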
MrgX1 PAM: positive allosteric modulators of MrgX1, primary screen, HEK293 cells, Fluo-4 calcium flux; Mas-related G-protein coupled receptor member X1 (Homo sapiens), Q96LB2; FDSS; hits give high values; B-score at 10 µM; 0.63% of 310,000 active; AID 588675, 2011;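 active = plate-corrected calcium response at least 3 library SD above typical, normal starting fluorescence, not activating the receptor alone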;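 also: compound read alongside a low EC10 to EC30 dose of BAM8-22 agonist; peak minus trough fluorescence over baseline measured at the second addition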
RGS4 act: RGS4 potentiators or activators, primary screen, cell-based, HEK293 M3R inducible RGS4, calcium flux. 0.92% of 310,000 active. B-score at 10 µM. carbachol calcium flux Fluo4; hits give low values;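 active = B-score of the integrated calcium signal more than 4 SD below the library mean, with starting fluorescence not abnormally high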;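 also: negative B-score means reduced calcium response which marks RGS4 activation or potentiation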
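System – HEK293 FlpIn-TREx cells, stable M3R, doxycycline-inducible RGS4 · Reagent – ECmax carbachol challenge · Times – compound preincubation 20 min at room temperature before agonist · Technique – Fluo4 fluorescence kinetic imaging of calcium · Measure – B score of integrated Fluo4 ratio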
RGS4 block valid: enhanced carbachol calcium response, M3R/RGS4 cells, RGS4 inhibitor project, cell-based, validation screen, HEK293 M3R/RGS4, calcium flux. shares compounds with RGS4 inh. carbachol calcium Fluo-4 fluorescence; carbachol added at its EC20; 0 = buffer wells, 100 = carbachol control. calcium response, % at 10 µM. 65% of 1,700 active. AID 492999, 2010;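 active = duplicate-averaged calcium response above the buffer-only control mean plus 5 SD of those controls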;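 also: integrated fluorescence ratio F max minus min over baseline F0; higher response in RGS4-induced cells means RGS4 inhibition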
RGS4 uninduced: carbachol calcium response in non-induced M3R cells, confirmation, counter-screen for RGS4 inhibitor project, cell-based, HEK293 M3R. shares compounds with RGS4 inh. carbachol calcium Fluo-4; submaximal (EC20) carbachol stimulus; buffer wells 0%, carbachol control wells 100%. activity (percent), % at 10 µM. 20% of 1,900 active; call rule not given here;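 also: RGS4 induction absent so cells express M3R without RGS4; higher means more calcium signal and flags a non-specific hit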
RGS4 inh ctr2: signal in non-induced cells without carbachol, RGS4 inhibitor counter-screen; HEK293 M3R/RGS4 non-induced, Fluo-4 calcium, no carbachol; normalised: buffer wells 0%, carbachol wells 100%; 22% of 1,900 active; AID 493001; shares compounds with RGS4 inh; calcium response (agonist-mode artifact), % at 10 µM;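 active = duplicate-averaged calcium rise in uninduced cells above buffer wells' mean plus 5 SD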
An asterisk follows results filed as active; i = inactive; / = not tested or not shown. Hits are enriched below; roughly 3.5% of the tested compounds scored in any of these assays.

SMILES	RGS4 inh	MrgX1 agonist	MrgX1 antag	MrgX1 PAM	RGS4 act	RGS4 block valid	RGS4 uninduced	RGS4 inh ctr2
Cc1ccc(-c2csc3ncnc(NCCC(=O)O)c23)cc1	i	i	i	i	i	/	/	/
O=C(O)C1CCCCC1C(=O)NCc1ccc(Cl)c(Cl)c1 (centres undefined)	i	i	i	i	i	/	/	/
O=C(COC(=O)C1CCN(S(=O)(=O)c2c(Cl)cccc2Cl)CC1)NCc1ccco1	i	i	i	i	i	/	/	/
O=C(Nc1ccc(Cl)cn1)C1COc2ccccc2O1 (centres undefined)	i	i	i	i	i	/	/	/
C=CCOC(=O)C1=C[C@@H](c2cn(C(C)=O)c3ccccc23)C[C@@H](OCc2ccc(CO)cc2)O1	i	i	i	i	i	/	/	/
Cc1cccc(NC2=Nc3ccccc3N3C2=Nc2c(c(C)nn2-c2ccccc2)C3c2ccc(O)c(O)c2)c1 (centres undefined)	i	i	i	i	i	/	/	/
CCOc1ccc(CCNC(=O)c2ccc(=O)[nH]c2)cc1OCC	i	i	i	i	i	/	/	/
COC(=O)CSc1[nH]c2ccccc2c1[N+](=O)[O-]	16*	i	i	i	i	44%*	i	i
CCC1CCCCN1CCCn1c(=S)[nH]c2ccccc2c1=O (centres undefined)	6.9*	i	i	i	i	19%*	i	i
O=c1nc(N2CCCC2)nc(Nc2ccccc2)[nH]1	i	i	i	i	i	i	i	i
COc1ccc(S(=O)(=O)NC(CCSC)C(=O)NC2CCCCC2)cc1 (centres undefined)	5.2*	i	i	i	i	i	i	i
Cc1cccc(Nc2nc(N)c([N+](=O)[O-])c(NCc3ccco3)n2)c1	i	i	i	i	i	i	i	i
O=C(NNC(=S)Nc1ccc(Cl)cc1Cl)c1ccc(N2CCOCC2)c([N+](=O)[O-])c1	5.2*	i	i	i	i	9.5%*	34%*	i
O=C(CN1C(=O)NC(Cc2ccccc2)C1=O)Nc1ccccc1OC(F)F (centres undefined)	i	i	i	i	i	/	/	/
CC(=O)N1CCc2cc(Br)cc(S(=O)(=O)NCCCN3CCC(C)CC3)c21	/	i	i	i	/	/	/	/
NS(=O)(=O)c1ccc(CCN=C(NS(=O)(=O)c2cccs2)c2ccccc2)cc1	i	i	i	i	i	/	/	/
COC(=O)c1cc(=O)n(-c2ccc(F)cc2)c(=Nc2ccc(F)cc2)s1	13*	i	i	i	i	30%*	54%*	i
COc1ccc(Oc2ncccc2[N+](=O)[O-])cc1	13*	i	i	i	i	i	i	i
O=c1cc(N=Nc2ccc(Cl)cc2)[nH]c(=O)[nH]1	17*	i	i	i	i	22%*	i	i
Cc1ccc(C)c(N2CCN(CCCc3ccccc3)CC2)c1	i	i	i	i	i	/	/	/
Cn1c(=O)n(Cc2ccccc2)c2ccccc21	i	i	i	i	i	/	/	/
CC(=O)c1cc(CC=C(C)C)c(O)c(CC=C(C)C)c1O	i	i	i	i	i	/	/	/
Cc1nc2ccc(NS(=O)(=O)c3ccc(F)c(C)c3)cc2[nH]1	i	i	i	i	i	/	/	/
CCN(CC)CCCNC(=O)c1cc2c(=O)n(CC)c3ccccc3c2s1	i	i	i	i	i	/	/	/
O=C(O)CSc1nnc(-c2cccc(S(=O)(=O)N3CCOCC3)c2)n1-c1cccc(Cl)c1	i	i	i	i	i	/	/	/
SMILES	RGS4 inh	MrgX1 agonist	MrgX1 antag	MrgX1 PAM	RGS4 act	RGS4 block valid	RGS4 uninduced	RGS4 inh ctr2
O=c1cc(-c2ccccc2Cl)oc2c([N+](=O)[O-])c(O)cc(O)c12	10*	i	i	i	i	32%*	52%*	i
O=C(CSc1nc2ccccc2[nH]1)Nc1nc(-c2ccc(Br)cc2)cs1	6.6*	i	i	i	i	6.0%*	i	i
O=C(CN1C(=O)S/C(=C/C=C/c2ccccc2)C1=O)Nc1ccc(C(=O)O)cc1	4.7*	i	i	i	i	7.0%*	i	i
CCOc1cc(/C=C\[N+](=O)[O-])ccc1OCC(=O)N1CCOCC1	28*	i	i	i	i	43%*	32%*	12%*
Cc1ccc(CS(=O)(=O)CCC(=O)O)cc1	i	i	i	i	i	/	/	/
O=C1c2ccccc2CN1CCSC(=S)N1CCOCC1	6.5*	i	i	i	i	i	i	i
CCC(=O)Nc1ccc2c(c1)nc(CCNC(=O)c1ccco1)n2C	i	i	i	i	i	/	i	i
Cc1cc(-c2csc(Nc3ccccn3)n2)ccc1F	5.4*	i	i	i	i	16%*	i	i
Cc1cc(C(=O)Nc2sc(C)c(C)c2C#N)c(C)o1	7.5*	i	i	i	i	12%*	i	10%*
COc1ccc(C)cc1S(=O)(=O)N(C)CC(=O)N1CCN(c2ccccc2)CC1	i	i	i	i	i	/	/	/
COc1cc(NS(=O)(=O)c2ccc(NC(=O)c3cccnc3)cc2)ncn1	i	i	i	i	i	/	/	/
Cc1ccc(C(=O)C2C(c3ccc(-c4ccccc4[N+](=O)[O-])o3)NC(=O)NC2(O)C(F)(F)F)cc1 (centres undefined)	i	i	i	i	i	/	i	i

Compound activity deposited in PubChem BioAssay by Johns Hopkins Ion Channel Center.
